Converted amounts (≈) assume the structure as drawn.
How the values were obtained:
[1] = system: Proteus vulgaris; assay: Antimicrobial activity against Proteus vulgaris ATCC 49132 after 18 to 24 hrs by microbroth dilution method; format: functional
Summary of the method: (§1)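 Bacteria were cultured in Mueller Hinton broth in 96-well microtiter plates, and the suspensions were added to MHB containing varying concentrations of test compound. Plates were incubated at 37 °C for 18–24 h, then read visually with a reading mirror and spectrophotometrically at 450 nm. MIC was taken as the lowest concentration giving complete suppression of visible growth.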

[2] = system: Vibrio parahaemolyticus; assay: Antimicrobial activity against Vibrio parahaemolyticus ATCC 17802 after 18 to 24 hrs by microbroth dilution method; format: functional; summary of the method: as §1
[3] = system: Shigella boydii; assay: Antimicrobial activity against Shigella boydii ATCC 9207 after 18 to 24 hrs by microbroth dilution method; format: functional; summary of the method: as §1
[4] = system: Klebsiella pneumoniae; assay: Antimicrobial activity against Klebsiella pneumoniae ATCC 10031 after 18 to 24 hrs by microbroth dilution method; format: functional; summary of the method: as §1
[5] = system: Streptococcus mitis; assay: Antimicrobial activity against Streptococcus mitis ATCC 6249 after 18 to 24 hrs by microbroth dilution method; format: functional; summary of the method: as §1
[6] = system: Bacillus subtilis; assay: Antimicrobial activity against Bacillus subtilis ATCC 11774 after 18 to 24 hrs by microbroth dilution method; format: functional; summary of the method: as §1
[7] = system: Streptococcus salivarius; assay: Antimicrobial activity against Streptococcus salivarius ATCC 13419 after 18 to 24 hrs by microbroth dilution method; format: functional; summary of the method: as §1
[8] = system: Proteus mirabilis; assay: Antimicrobial activity against Proteus mirabilis ATCC 7002 after 18 to 24 hrs by microbroth dilution method; format: functional; summary of the method: as §1
[9] = system: Aeromonas hydrophila; assay: Antimicrobial activity against Aeromonas hydrophila ATCC 7966 after 18 to 24 hrs by microbroth dilution method; format: functional; summary of the method: as §1
[10] = system: Salmonella paratyphi; assay: Antimicrobial activity against Salmonella paratyphi A ATCC 9150 after 18 to 24 hrs by microbroth dilution method; format: functional, Salmonella enterica subsp. enterica serovar Paratyphi A; conditions: Salmonella enterica
Summary of the method: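 Broth microdilution in 96-well plates; bacteria grown in Mueller Hinton broth with varying concentrations of test compound, incubated at 37 °C for 18–24 h. Plates read visually with a reading mirror and spectrophotometrically at 450 nm. MIC taken as lowest concentration giving complete suppression of visible growth.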

[11] = system: Candida albicans; assay: Antimicrobial activity against Candida albicans ATCC 90028 after 18 to 24 hrs by microbroth dilution method; format: functional
Summary of the method: as §1, with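 “Fungal isolates” for “Bacteria”, “cultivated” for “cultured”, “Sabouraud's” for “Mueller Hinton”, “SDB” for “MHB”, “completely suppressing” for “giving complete suppression of”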

[12] = system: Staphylococcus aureus; assay: Antimicrobial activity against Staphylococcus aureus ATCC 11632 after 18 to 24 hrs by microbroth dilution method; format: functional; summary of the method: as §1
[13] = system: Cryptococcus neoformans; assay: Antimicrobial activity against Cryptococcus neoformans ATCC 14116 after 18 to 24 hrs by microbroth dilution method; format: functional
Summary of the method: as §1, with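 “Fungal isolates” for “Bacteria”, “cultivated” for “cultured”, “Sabouraud's” for “Mueller Hinton”, “SDB” for “MHB”, “completely suppressing” for “giving complete suppression of”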

[14] = system: Vibrio alginolyticus; assay: Antimicrobial activity against Vibrio alginolyticus ATCC 17749 after 18 to 24 hrs by microbroth dilution method; format: functional; summary of the method: as §1

Compound | MIC [1] | MIC [2] | MIC [3] | MIC [4] | MIC [5] | MIC [6] | MIC [7] | MIC [8] | MIC [9] | MIC [10] | MIC [11] | MIC [12] | MIC [13] | MIC [14]
CCn1cc(C(=O)O)c(=O)c2cc(F)c(N3CCN(c4ccc(F)cc4)CC3)c(F)c21 | 2.5 µg/mL (≈ 5.79 µM) | 1.5 µg/mL (≈ 3.48 µM) | 2 µg/mL (≈ 4.64 µM) | 1.5 µg/mL (≈ 3.48 µM) | 1.5 µg/mL (≈ 3.48 µM) | 2.5 µg/mL (≈ 5.79 µM) | 1.5 µg/mL (≈ 3.48 µM) | 1.25 µg/mL (≈ 2.9 µM) | – | – | – | – | – | –
CCn1cc(C(=O)O)c(=O)c2cc(F)c(N3CCN(c4ccccc4F)CC3)c(F)c21 | 2.5 µg/mL (≈ 5.79 µM) | 1.5 µg/mL (≈ 3.48 µM) | 2 µg/mL (≈ 4.64 µM) | 1.5 µg/mL (≈ 3.48 µM) | 1.5 µg/mL (≈ 3.48 µM) | 1.25 µg/mL (≈ 2.9 µM) | 1 µg/mL (≈ 2.32 µM) | 5 µg/mL (≈ 11.6 µM) | 1.5 µg/mL (≈ 3.48 µM) | – | – | – | – | –
CCn1cc(C(=O)O)c(=O)c2cc(F)c(N3CCN(c4ccccc4C#N)CC3)c(F)c21 | 1 µg/mL (≈ 2.28 µM) | 1.5 µg/mL (≈ 3.42 µM) | 2 µg/mL (≈ 4.56 µM) | 1 µg/mL (≈ 2.28 µM) | 1.5 µg/mL (≈ 3.42 µM) | 1.5 µg/mL (≈ 3.42 µM) | 2.5 µg/mL (≈ 5.7 µM) | 2.5 µg/mL (≈ 5.7 µM) | – | 1.5 µg/mL (≈ 3.42 µM) | – | – | – | –
CCn1cc(C(=O)O)c(=O)c2cc(F)c(N3CCN(Cc4ccccc4)CC3)c(F)c21 | – | 1.5 µg/mL (≈ 3.51 µM) | 1.5 µg/mL (≈ 3.51 µM) | 1 µg/mL (≈ 2.34 µM) | 1.5 µg/mL (≈ 3.51 µM) | – | 2.5 µg/mL (≈ 5.85 µM) | 1.5 µg/mL (≈ 3.51 µM) | 1.5 µg/mL (≈ 3.51 µM) | 1 µg/mL (≈ 2.34 µM) | – | – | – | –
CCn1cc(C(=O)O)c(=O)c2cc(F)c(N3CCN(c4ccccc4)CC3)c(F)c21 | 1.5 µg/mL (≈ 3.63 µM) | – | – | 2 µg/mL (≈ 4.84 µM) | 1.5 µg/mL (≈ 3.63 µM) | 5 µg/mL (≈ 12.1 µM) | 1 µg/mL (≈ 2.42 µM) | 1.5 µg/mL (≈ 3.63 µM) | – | – | 413 µg/mL (≈ 1000 µM) | 1 µg/mL (≈ 2.42 µM) | – | –
CCn1cc(C(=O)O)c(=O)c2cc(F)c(N3CCN(c4cccc(Cl)c4Cl)CC3)c(F)c21 | 2.5 µg/mL (≈ 5.18 µM) | 1.25 µg/mL (≈ 2.59 µM) | 1 µg/mL (≈ 2.07 µM) | 1.25 µg/mL (≈ 2.59 µM) | 5 µg/mL (≈ 10.4 µM) | 5 µg/mL (≈ 10.4 µM) | 2.5 µg/mL (≈ 5.18 µM) | 5 µg/mL (≈ 10.4 µM) | 0.5 µg/mL (≈ 1.04 µM) | 5 µg/mL (≈ 10.4 µM) | 108 µg/mL (≈ 224 µM) | 1 µg/mL (≈ 2.07 µM) | 2.17 µg/mL (≈ 4.5 µM) | 1 µg/mL (≈ 2.07 µM)

Source: ChEMBL document CHEMBL1629487, “Synthesis and in vitro antimicrobial evaluation of novel fluoroquinolone derivatives” (2010)
